Measured values taken from ChEMBL document CHEMBL6071151, “Discovery of Inhibitors Targeting Protein-Protein Interaction between Bacterial RNA Polymerase and NusG as Novel Antimicrobials” (J Med Chem, 2024).

Columns and labels:
Assay type in all cases: functional
[1] = system: Enterococcus faecalis; assay: Antimicrobial activity against Enterococcus faecalis ATCC 19433 assessed as reduction in microbial growth measured after 20 hrs by CLSI based broth microdilution method
How it was run: (§1)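 Broth microdilution per CLSI in cation-adjusted Mueller-Hinton broth. Two-fold serial dilutions from 256 to 0.25 μg/mL, inoculum about 5 × 10⁵ CFU/mL. Read after 20 h at 37 °C. MIC is the lowest concentration with no visible growth. Run in duplicate.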

[2] = system: Streptococcus pneumoniae; assay: Antimicrobial activity against Streptococcus pneumoniae ATCC 49619 assessed as reduction in microbial growth measured after 20 hrs by CLSI based broth microdilution method
[3] = system: Enterobacter cloacae; assay: Antimicrobial activity against Enterobacter cloacae ATCC 13047 assessed as reduction in microbial growth measured after 20 hrs by CLSI based broth microdilution method; how it was run: as §1
[4] = system: Staphylococcus aureus; assay: Antimicrobial activity against Staphylococcus aureus ATCC 29213 assessed as reduction in microbial growth measured after 20 hrs by CLSI based broth microdilution method; how it was run: as §1
[5] = system: Escherichia coli; assay: Antimicrobial activity against Escherichia coli ATCC 25922 assessed as reduction in microbial growth measured after 20 hrs by CLSI based broth microdilution method; how it was run: as §1
[6] = system: Pseudomonas aeruginosa; assay: Antimicrobial activity against Pseudomonas aeruginosa ATCC 27853 assessed as reduction in microbial growth measured after 20 hrs by CLSI based broth microdilution method; how it was run: as §1
[7] = system: Acinetobacter baumannii; assay: Antimicrobial activity against Acinetobacter baumannii ATCC 19606 assessed as reduction in microbial growth measured after 20 hrs by CLSI based broth microdilution method; how it was run: as §1
[8] = system: Staphylococcus aureus; assay: Antimicrobial activity against Staphylococcus aureus ATCC 25923 assessed as reduction in microbial growth measured after 20 hrs by CLSI based broth microdilution method; how it was run: as §1
[9] = system: Klebsiella pneumoniae; assay: Antimicrobial activity against Klebsiella pneumoniae ATCC 700603 assessed as reduction in microbial growth measured after 20 hrs by CLSI based broth microdilution method; how it was run: as §1

| Structure (SMILES) | MIC [1] [µg/mL] | MIC [2] [µg/mL] | MIC [3] [µg/mL] | MIC [4] [µg/mL] | MIC [5] [µg/mL] | MIC [6] [µg/mL] | MIC [7] [µg/mL] | MIC [8] [µg/mL] | MIC [9] [µg/mL] |
| --- | --- | --- | --- | --- | --- | --- | --- | --- | --- |
| OC(CNCCNc1ccccc1C(F)(F)F)COCc1ccc(C(F)(F)F)cc1 (stereo not given) | 64 | 32 | 128 | 64 | 64 | > 256 | 64 | 64 | > 256 |
| OC(CNCCNc1nccc(C(F)(F)F)n1)COc1ccc(F)cc1 (stereo not given) | > 256 | 128 | > 256 | 256 | > 256 | > 256 | > 256 | > 256 | > 256 |
| O=[N+]([O-])c1ccccc1NCCNCC(O)COc1ccc(C(F)(F)F)cc1 (stereo not given) | 128 | 32 | 128 | 128 | > 256 | > 256 | > 256 | 128 | > 256 |
| O=[N+]([O-])c1ccc(OCC(O)CNCCNc2cccc(C(F)(F)F)n2)cc1 (stereo not given) | 128 | 32 | 256 | 64 | 256 | > 256 | 256 | 128 | > 256 |
| OC(CNCCNc1nccc(C(F)(F)F)n1)COc1ccccc1 (stereo not given) | > 256 | 128 | > 256 | > 256 | > 256 | > 256 | > 256 | > 256 | > 256 |
| OC(CNCCNc1ccc(C(F)(F)F)cn1)CNc1ccc(C(F)(F)F)cc1 (stereo not given) | 16 | 16 | 64 | 32 | 64 | > 256 | 32 | 32 | > 256 |
| OC(CNCCNc1ccc(-c2ccccc2)cc1)COc1ccc(C(F)(F)F)cc1 (stereo not given) | > 256 | > 256 | > 256 | > 256 | > 256 | > 256 | > 256 | > 256 | > 256 |
| O=[N+]([O-])c1ccc(OCC(O)CNCCNc2ccc(C(F)(F)F)cn2)cc1 (stereo not given) | 128 | 64 | 128 | 32 | 128 | > 256 | 128 | 32 | > 256 |
| OC(CNCCNc1ccccc1C(F)(F)F)COc1cccc(C(F)(F)F)c1 (stereo not given) | 16 | 16 | 32 | 32 | 32 | > 256 | 32 | 32 | > 256 |
| OC(CNCCNc1ccc(C(F)(F)F)cn1)COCc1cccc(C(F)(F)F)c1 (stereo not given) | 64 | 32 | 256 | 32 | 64 | > 256 | 128 | 64 | > 256 |
| O=[N+]([O-])c1ccc(OCC(O)CNCCNc2nccc(C(F)(F)F)n2)cc1 (stereo not given) | 256 | 128 | > 256 | 128 | > 256 | > 256 | > 256 | 256 | > 256 |
| OC(CNCCNc1ccc(C(F)(F)F)cn1)COCc1ccccc1C(F)(F)F (stereo not given) | 128 | 64 | 128 | 64 | 128 | > 256 | 128 | 64 | > 256 |
| OC(CNCCNc1cccc(C(F)(F)F)c1)COc1ccc(C(F)(F)F)cc1 (stereo not given) | > 256 | > 256 | > 256 | > 256 | > 256 | > 256 | > 256 | > 256 | > 256 |
| O=[N+]([O-])c1ccc(OCC(O)CNCCNc2ncccn2)cc1 (stereo not given) | > 256 | > 256 | > 256 | > 256 | > 256 | > 256 | > 256 | > 256 | > 256 |
| COc1ccc(OCC(O)CNCCNc2nccc(C(F)(F)F)n2)cc1 (stereo not given) | > 256 | 256 | > 256 | > 256 | > 256 | > 256 | > 256 | > 256 | > 256 |
| COC(=O)c1ccc(OCC(O)CNCCNc2nccc(C(F)(F)F)n2)cc1 (stereo not given) | > 256 | 256 | > 256 | > 256 | > 256 | > 256 | > 256 | > 256 | > 256 |
| N#Cc1ccc(OCC(O)CNCCNc2ccccc2C(F)(F)F)cc1 (stereo not given) | > 256 | 128 | > 256 | 128 | > 256 | > 256 | > 256 | > 256 | > 256 |

Continued, values first:

| MIC [1] [µg/mL] | MIC [2] [µg/mL] | MIC [3] [µg/mL] | MIC [4] [µg/mL] | MIC [5] [µg/mL] | MIC [6] [µg/mL] | MIC [7] [µg/mL] | MIC [8] [µg/mL] | MIC [9] [µg/mL] | Structure (SMILES) |
| --- | --- | --- | --- | --- | --- | --- | --- | --- | --- |
| > 256 | 128 | > 256 | 128 | > 256 | > 256 | > 256 | > 256 | > 256 | OC(CNCCNc1ccccc1C(F)(F)F)COCc1cccc(C(F)(F)F)c1.OC(CNCCNc1ccccc1C(F)(F)F)COCc1cccc(C(F)(F)F)c1 (stereo not given) |
| 256 | 64 | 256 | 256 | 128 | > 256 | 256 | 256 | > 256 | OC(CNCCNc1nccc(C(F)(F)F)n1)COc1ccc(F)c(F)c1 (stereo not given) |
| 32 | 8 | 256 | 32 | 128 | > 256 | 256 | 64 | > 256 | OC(CNCCNc1ccc(C(F)(F)F)cc1)COc1ccc(C(F)(F)F)cc1 (stereo not given) |
| 32 | 16 | 64 | 8 | 32 | > 256 | 32 | 16 | > 256 | OC(CNCCNc1ccc(C(F)(F)F)cn1)CSCc1ccc(C(F)(F)F)cc1 (stereo not given) |
| 32 | 32 | 64 | 32 | 64 | > 256 | 64 | 64 | > 256 | OC(CNCCNc1ccccc1C(F)(F)F)COc1ccccc1C(F)(F)F (stereo not given) |
| 128 | 64 | 128 | 64 | 128 | > 256 | 128 | 64 | > 256 | O=[N+]([O-])c1ccc(OCC(O)CNCCNc2ccccc2C(F)(F)F)cc1 (stereo not given) |
| > 256 | 128 | > 256 | 128 | > 256 | > 256 | > 256 | > 256 | > 256 | OC(CNCCNc1ccccc1C(F)(F)F)COCc1ccccc1C(F)(F)F (stereo not given) |
| 128 | 64 | 128 | 128 | 16 | > 256 | 128 | 128 | > 256 | N#Cc1ccccc1NCCNCC(O)COc1ccc(C(F)(F)F)cc1 (stereo not given) |
